From ChEMBL document CHEMBL1138577, “Design, synthesis of 8-alkoxy-5,6-dihydro-[1,2,4]triazino[4,3-a]quinolin-1-ones with anticonvulsant activity” (Eur J Med Chem, 2009)
Activity calls are given as the source filed them. No cut-off for these calls is given here.

How the values were obtained:
[1] = tested on: Mus musculus; assay: Anticonvulsant activity in ip dosed C57B/6 mouse assessed as protection against maximal electroshock-induced seizures administered before 30 mins of MES induction; format: functional; details: C57B/6, ip, 0.5 h
Outline: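 Compound in polyethyleneglycol-400 given ip to C57B/6 mice (18–25 g, 10 per group) over a dose range. 30 min post-dose, 60-Hz alternating current, 50 mA, applied via corneal electrodes for 0.2 s. Protection scored as abolition of hind-leg tonic maximal extension; doses spanning 10–90% protection used to derive ED50.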

[2] = tested on: Mus musculus; assay: Anticonvulsant activity in ip dosed C57B/6 mouse assessed as protection against pentylenetetrazole-induced seizures administered before 30 mins of pentylenetetrazole induction; format: functional; details: C57B/6, ip, 0.5 h
Outline: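 Pentylenetetrazole 85 mg/kg sc, a dose convulsing 100% of naïve animals, given 30 min after ip compound (PEG-400 vehicle, several doses) to C57B/6 mice, 18–25 g, groups of 10. ED50 calculated as dose preventing tonic convulsions in 50% of animals.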

[3] = tested on: Mus musculus; assay: Anticonvulsant activity in ip dosed C57B/6 mouse assessed as protection against isoniazid-induced seizures administered before 30 mins of isoniazid induction measured for 1 hr; format: functional; details: C57B/6, ip
Outline: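 Mice (C57B/6, 18–25 g; n=10 per group) dosed ip with compound in PEG-400 at several doses, then challenged 30 min later with isoniazid 250 mg/kg ip, a dose convulsing all naïve animals. Housed singly and watched 1 h for tonic convulsions; ED50 = dose preventing them in 50% of animals.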

[4] = tested on: Mus musculus; assay: Anticonvulsant activity in ip dosed C57B/6 mouse assessed as protection against thiosemicarbazide-induced seizures administered before 30 mins of thiosemicarbazide induction measured after 1 hr; format: functional; details: C57B/6, ip
Outline: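 Thiosemicarbazide 50 mg/kg ip, a dose convulsing 100% of animals, given 30 min after ip test compound (PEG-400, various doses) to C57B/6 mice (18–25 g, n=10/group). Tonic convulsions scored; ED50 calculated as dose preventing them in 50% of treated animals.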

[5] = tested on: Mus musculus; assay: Anticonvulsant activity in ip dosed C57B/6 mouse assessed as protection against 3 mercaptopropionic acid-induced seizures administered before 30 mins of 3 mercaptopropionic acid induction measured after 1 hr; format: functional; details: C57B/6, ip
Outline: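 C57B/6 mice (18–25 g), groups of 10, given test compound ip in polyethyleneglycol-400 across a dose range; 30 min later 3-MP 40 mg/kg in saline injected sc. Endpoint: prevention of tonic convulsions; ED50 calculated as dose protecting 50% of animals.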

[6] = tested on: Mus musculus; assay: Anticonvulsant activity in ip dosed C57B/6 mouse assessed as protection against strychnine-induced seizures administered before 30 mins of strychnine induction measured for 30 mins; format: functional, organism-based
Outline: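 C57B/6 mice (18–25 g, groups of 10) received compound ip in polyethyleneglycol-400; 30 min later strychnine chlorhydrate in saline (1.2 mg/mL, 1 mL/kg) given sc, a dose convulsing all naïve animals. Mice observed individually for 30 min.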

[7] = Neurotoxicity in C57B/6 mouse assessed as inability to maintain equilibrium on 1-in diameter rod for 1 min after 30 mins by rotarod test; format: toxicity, organism-based; details: in vivo
Outline: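 Rotarod neurotoxicity: C57B/6 mice (18–25 g, groups of 10) dosed ip with compound in polyethyleneglycol-400 over a dose range; 30 min later placed on 1-in. knurled rod rotating at 6 rpm for 1 min. Toxicity = failure to keep equilibrium in each of three trials; doses spanning 10–90% used for TD50.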

[8] = organism: Mus musculus; assay: Protective index, ratio of TD50 for neurotoxicity in C57B/6 mouse to ED50 for anticonvulsant activity in C57B/6 mouse; format: functional
Outline: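 PI computed as TD50 (rotarod neurotoxicity) divided by ED50 (MES test), both in ip-dosed C57B/6 mice, compounds in PEG-400, tested 30 min post-dose.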

**Q.** For `O=c1cnnc2n1-c1ccc(OCc3cccc(Cl)c3)cc1CC2`, which ED50 [1] is on record?
**A.** 22.8 mg/kg

**Q.** What about the ED50 [2] of the same compound?
**A.** 11.3 mg/kg

**Q.** What about the ED50 [3] of the same compound?
**A.** 19.7 mg/kg

**Q.** And the ED50 [4]?
**A.** 15.8 mg/kg

**Q.** And the ED50 [5]?
**A.** 11.8 mg/kg

**Q.** And the ED50 [6]?
**A.** inactive

**Q.** For `O=c1cnnc2n1-c1ccc(OCc3ccc(F)cc3)cc1CC2`, which ED50 [1] is on record?
**A.** 38 mg/kg

**Q.** With `Cc1nnc2n(c1=O)-c1ccc(OCc3ccccc3)cc1CC2` as the compound, how does the ED50 [1] read?
**A.** > 100 mg/kg

**Q.** With `O=c1cnnc2n1-c1ccc(OCc3ccccc3Br)cc1CC2` as the compound, how does the ED50 [1] read?
**A.** 16.4 mg/kg

**Q.** What about the TD50 at 30 min [7] of the same compound?
**A.** 132 mg/kg

**Q.** And the PI [8]?
**A.** 8

**Q.** Which ED50 [1] does the source give for `O=c1cnnc2n1-c1ccc(OCc3c(Cl)cccc3Cl)cc1CC2` here?
**A.** 20.5 mg/kg

**Q.** Which ED50 [1] does the source give for `O=c1cnnc2n1-c1ccc(OCc3ccc(Cl)cc3Cl)cc1CC2` here?
**A.** 26.4 mg/kg

**Q.** Which ED50 [1] does the source give for `CCOc1ccc2c(c1)CCc1nncc(=O)n1-2` here?
**A.** 39.4 mg/kg

**Q.** With `CCCCCCOc1ccc2c(c1)CCc1nncc(=O)n1-2` as the compound, how does the ED50 [1] read?
**A.** 19.7 mg/kg

**Q.** And the TD50 at 30 min [7]?
**A.** 82.2 mg/kg

**Q.** What about the PI [8] of the same compound?
**A.** 4.2

**Q.** With `c1ccc(COc2ccc3c(c2)CCc2nncn2-3)cc1` as the compound, how does the ED50 [2] read?
**A.** 24 mg/kg

**Q.** Which ED50 [1] does the source give for `COc1ccc(COc2ccc3c(c2)CCc2nncc(=O)n2-3)cc1` here?
**A.** 56.8 mg/kg

**Q.** With `COc1ccc(COc2ccc3c(c2)CCc2nncc(=O)n2-3)cc1OC` as the compound, how does the ED50 [1] read?
**A.** 45.6 mg/kg

**Q.** With `NC(=O)N1c2ccccc2C=Cc2ccccc21` [CARBAMAZEPINE] as the compound, how does the ED50 [6] read?
**A.** inactive

**Q.** What about the PI [8] of the same compound?
**A.** 6.4

**Q.** With `O=c1cnnc2n1-c1ccc(OCc3ccccc3)cc1CC2` as the compound, how does the ED50 [1] read?
**A.** 22.8 mg/kg

**Q.** Which ED50 [1] does the source give for `CCCCCOc1ccc2c(c1)CCc1nncc(=O)n1-2` here?
**A.** 21.9 mg/kg

**Q.** With `CCCCOc1ccc2c(c1)CCc1nncc(=O)n1-2` as the compound, how does the ED50 [1] read?
**A.** 22.7 mg/kg

**Q.** Which ED50 [1] does the source give for `O=c1cnnc2n1-c1ccc(OCc3cccc(F)c3)cc1CC2` here?
**A.** 31.7 mg/kg

**Q.** Which ED50 [1] does the source give for `CCCCCCOc1ccc2c(c1)CCc1nnc(C)c(=O)n1-2` here?
**A.** > 100 mg/kg

**Q.** With `O=c1cnnc2n1-c1ccc(OCc3ccc(Br)cc3)cc1CC2` as the compound, how does the ED50 [1] read?
**A.** 64.2 mg/kg

**Q.** With `O=C1CCc2cc(OCc3ccccc3)ccc2N1` as the compound, how does the ED50 [1] read?
**A.** 29.6 mg/kg

**Q.** Which ED50 [1] does the source give for `Cc1ccc(COc2ccc3c(c2)CCc2nncc(=O)n2-3)cc1` here?
**A.** 27.4 mg/kg

**Q.** For `O=c1cnnc2n1-c1ccc(OCc3ccccc3F)cc1CC2`, which ED50 [1] is on record?
**A.** 23.7 mg/kg

**Q.** For `CCCCCCCCCCCCOc1ccc2c(c1)CCc1nncc(=O)n1-2`, which ED50 [1] is on record?
**A.** 54.8 mg/kg

**Q.** Which ED50 [1] does the source give for `O=c1cnnc2n1-c1ccc(OCc3ccc(Cl)cc3)cc1CC2` here?
**A.** 32.9 mg/kg

**Q.** Which ED50 [1] does the source give for `CCCCCCCCOc1ccc2c(c1)CCc1nncc(=O)n1-2` here?
**A.** 12.7 mg/kg

**Q.** And the TD50 at 30 min [7]?
**A.** 98.6 mg/kg

**Q.** And the PI [8]?
**A.** 7.76

**Q.** Which ED50 [1] does the source give for `CCCOc1ccc2c(c1)CCc1nncc(=O)n1-2` here?
**A.** 32.9 mg/kg

**Q.** What does the source list for `CCCCCCCOc1ccc2c(c1)CCc1nncc(=O)n1-2`?
**A.** ED50 [1]: 11.4 mg/kg; TD50 at 30 min [7]: 114 mg/kg; PI [8]: 10

**Q.** What does the source list for `O=c1cnnc2n1-c1ccc(OCc3ccccc3Cl)cc1CC2`?
**A.** ED50 [1]: 13.7 mg/kg; TD50 at 30 min [7]: 106 mg/kg; PI [8]: 7.7
